Compound activity from PubChem.
Hits are enriched below; roughly 1.7% of the tested compounds scored in any of these assays.
IDE cell activ: IDE (human) activation, cell-based | P14735 | HEK cells, FAbeta-B cleavage, fluorescence polarization; 0% vehicle, 100% cell-free pure enzyme wells | activation, % at 5.96 µM | 340,000 tested, 0.073% active;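 active = activation above the mean of all tested compounds plus 3 SD, set per screening campaign, cut at about 17% in these data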
Target sequence (P14735 whole entry, looked up): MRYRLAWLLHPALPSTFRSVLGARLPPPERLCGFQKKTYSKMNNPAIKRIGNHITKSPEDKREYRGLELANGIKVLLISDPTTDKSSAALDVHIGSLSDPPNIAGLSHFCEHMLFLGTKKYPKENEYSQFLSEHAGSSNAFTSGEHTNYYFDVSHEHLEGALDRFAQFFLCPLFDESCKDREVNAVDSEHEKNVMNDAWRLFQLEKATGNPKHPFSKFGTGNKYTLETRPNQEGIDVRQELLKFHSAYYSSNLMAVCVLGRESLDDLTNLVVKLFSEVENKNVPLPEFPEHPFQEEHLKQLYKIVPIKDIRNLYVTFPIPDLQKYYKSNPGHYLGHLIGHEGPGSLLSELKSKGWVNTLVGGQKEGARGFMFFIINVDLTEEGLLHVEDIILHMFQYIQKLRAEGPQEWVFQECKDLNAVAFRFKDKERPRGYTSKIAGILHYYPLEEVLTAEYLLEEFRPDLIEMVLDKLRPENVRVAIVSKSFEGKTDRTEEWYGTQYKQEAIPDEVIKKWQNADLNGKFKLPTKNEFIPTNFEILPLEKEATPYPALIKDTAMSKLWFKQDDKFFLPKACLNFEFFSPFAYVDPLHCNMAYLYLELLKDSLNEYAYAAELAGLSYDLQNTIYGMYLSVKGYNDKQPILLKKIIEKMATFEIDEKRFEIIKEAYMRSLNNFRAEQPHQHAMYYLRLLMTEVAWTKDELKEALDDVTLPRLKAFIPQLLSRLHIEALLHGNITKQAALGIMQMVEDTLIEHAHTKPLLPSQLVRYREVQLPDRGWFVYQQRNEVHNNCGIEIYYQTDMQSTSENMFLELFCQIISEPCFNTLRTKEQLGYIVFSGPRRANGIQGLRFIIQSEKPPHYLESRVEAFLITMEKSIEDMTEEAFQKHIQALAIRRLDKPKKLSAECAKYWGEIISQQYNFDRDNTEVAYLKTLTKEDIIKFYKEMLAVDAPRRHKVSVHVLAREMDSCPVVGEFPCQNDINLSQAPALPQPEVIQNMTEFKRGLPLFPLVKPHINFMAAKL
HNF4A DNA FP: change in binding of human HNF4 alpha to DNA; HNF4a-FITC DNA binding, fluorescence polarization, 1 h; activity change, % at 10 µM; 360,000 tested, 0.3% active; AID 1224865; in the data active = activity change above about 30%, passing the limit was not always enough
IDE cell inh: cellular human IDE inhibition; P14735; HEK cells, FAbetaB cleavage, fluorescence polarization; inhibition, % at 5.59 µM; 320,000 tested, 0.41% active; AID 434962;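 active = percent inhibition above the average of all tested compounds plus 3 SD, set per screening campaign, cut at about 16% in these data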;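 note: IDE supplied by intact live HEK cells; FP after avidin binding of uncleaved biotin substrate so inhibition keeps polarization high; 0% = DMSO wells and 100% = 60 µM reference IDE inhibitor Ii1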
CSN inh: CSN deneddylation inhibition; Purified CSN, SCF-Nedd8-OG deneddylation, fluorescence polarization; 360,000 tested, 0.38% active; inhibition, % at 12.5 µM; Q92905;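 active = pattern-corrected inhibition above about 35%, with an unprinted fluorescence ratio check between 0.5 and 1.5, limit read from the data, passing the limit was not always enough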;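 note: 0% = enzyme with substrate and 100% = substrate without enzyme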
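Assay system: purified human Csn5 enzyme expressed in HEK293T cells; measure: % inhibition; also added: SCFSkp2-Nedd8OG substrate at 10 nM final; technique: fluorescence polarization; times: reaction 90 min, room temperature; medium: Tris buffer pH 7.5, NaCl, DTT, Tween-20, trehalose, ovalbumin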
Rpn11 block: inhibitors of human proteasome Rpn11. AID 588493. O00487. human 26S proteasome, Ub4-pepOG fluorescence polarization; 20S core pre-blocked with epoxomicin. 360,000 tested, 0.59% active. calls only at 20 µM;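 active = inhibition at 20 µM, scaled to each plate's controls, above about 33%, limit read from the data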
TPT1 inhibitor: inhibitors of Candida albicans tRNA 2'-phosphotransferase TPT1 | inhibition, % at 5 µM | AID 1962 | recombinant caTPT1, FP RNA substrate dephosphorylation | 300,000 tested, 0.81% active;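 active = inhibition above the mean of all tested compounds plus 3 SD, set per screening campaign, cut at about 24% in these data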;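 note: plate controls were DMSO alone for no effect and ferristatin control at 100 nM for full effect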
caTPT1 confirm: TPT1 (C. albicans) inhibition, confirmation | 2,400 tested, 74% active | recombinant caTPT1, fluorescence polarization, RNase T1 coupled | shares compounds with TPT1 inhibitor | inhibition, % at 5 µM;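 active = inhibition above the primary screen limit, the mean inhibition of all tested compounds plus 3 SD, cut at about 25% in these data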
RNase T1 inh: blocks Aspergillus oryzae RNase T1, a TPT1 counter-screen | shares compounds with TPT1 inhibitor | RNase T1 cleavage, fluorescence polarization, 1536-well | inhibition, % at 5 µM | 2,400 tested, 83% active | AID 2153;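 active = inhibition above the solvent-only control well mean plus 3 SD, limit set per screening run, cut at about 23% in these data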;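 note: plate controls were DMSO wells with enzyme for no effect and wells without RNase T1 for full effect; inhibitors block cleavage so intact labeled substrate keeps polarization high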
The depositor's hits bear a star; i = inactive; nt = not tested or not shown; + = active, no number.

SMILES	IDE cell activ	HNF4A DNA FP	IDE cell inh	CSN inh	Rpn11 block	TPT1 inhibitor	caTPT1 confirm	RNase T1 inh
O=c1nc(/C=C/c2ccc(-c3ccc(F)cc3)o2)cc(C(F)(F)F)[nH]1	nt	nt	5	nt	nt	110*	106*	106*
CC(=O)c1cc(NC(=O)c2ccc(C)cc2)c(=O)oc1/C=C/N(C)C	-35	96*	12	61*	nt	156*	134*	135*
CCOc1cc(S(=O)(=O)N2CCCCC2)ccc1F	-4	1	-2	2	i	0	nt	nt
CN1CCc2c(sc3c2C(=O)NC(c2ccc(-c4cccc(Cl)c4)o2)N3)C1 (configuration not stated)	-20	71*	15	44*	nt	115*	111*	117*
c1ccc(-c2ccccc2OCCCCN2CCCCC2)cc1	4	3	0	0	i	51*	4	9
CCNC(=O)/C(C#N)=C/c1c(N2CCCCCC2)nc2ccccn2c1=O	1	0	1	11	i	1	nt	nt
CSc1cccc(NC(=O)C(=O)NCc2ccccc2)c1	nt	2	-3	3	i	1	nt	nt
Cc1nc2nc(C)c(CCC(=O)N3CCOCC3)c(C)n2n1	7	-3	3	-1	i	-1	nt	nt
O=C(COC(=O)c1ccccc1O)NC(c1ccccc1)c1ccccc1	4	2	-1	-5	i	nt	nt	nt
CCN1CC2=C(OC(N)=C(C#N)C2c2cccs2)/C(=C\c2cccs2)C1 (configuration not stated)	-1	5	9	10	nt	26*	14	21
COc1ccc(N2CCN(C(=O)c3ccc4c(c3)NC(=O)C(CSCc3ccc(C)cc3)N4)CC2)cc1 (configuration not stated)	nt	nt	2	nt	nt	92*	22	34*
N#Cc1ccc(-c2ccco2)nc1SCC(=O)c1ccc(Cl)cc1	-33	16	11	24	+	99*	62*	67*
COc1ccc(-n2ccnc2SCC(=O)Nc2cc(C)on2)cc1	4	7	1	3	i	1	nt	nt
Cc1ccc(CSCC2Nc3ccc(C(=O)N4CCN(c5cccc(C)c5)C(C)C4)cc3NC2=O)cc1 (configuration not stated)	nt	nt	8	nt	nt	110*	21	33*
O=C(CN1C(=O)NC2(CCCC2)C1=O)Nc1cccc(Cl)c1Cl	4	-1	1	2	i	1	nt	nt
Cc1cccc(COC[C@H](Cc2ccccc2)N2CCN(C(=O)c3ccc(C(F)(F)F)cc3)CCC2=O)c1	nt	1	nt	-3	nt	nt	nt	nt
CCN(CC)S(=O)(=O)c1ccc(C(=O)/C=C/c2ccc(-c3ccc([N+](=O)[O-])cc3)o2)cc1	5	0	1	7	i	30*	49*	53*
COCCN(C(=O)COC(=O)c1c(-c2ccccc2)noc1C)c1c(N)n(Cc2ccccc2)c(=O)[nH]c1=O	-1	1	4	4	i	-2	nt	nt
Cc1cc(/C=C2/SC(=S)N(c3cccc(C(F)(F)F)c3)C2=O)c(C)n1-c1cccnc1	-2	64*	3	53*	i	88*	92*	99*
CN1CCc2c(sc(N)c2C(=O)c2ccc(Cl)cc2)C1	0	40*	-2	24	nt	32*	37*	48*
CC(C)C(=O)Nc1nnc(SCC(=O)NCc2cccs2)s1	1	-4	5	-4	i	32*	1	2
CN(CC(=O)Nc1cccc(F)c1)C(=O)COc1ccc2c(c1)CCC2	0	1	1	-4	i	nt	nt	nt
Cc1ccc(C(=O)Nc2cccc(-c3cnc4ccccc4n3)c2)cc1	4	-5	1	-2	i	-1	nt	nt
CCCC1=[N+](CC(=O)c2ccc(Br)cc2)CCn2cccc21	-6	7	-5	11	nt	118*	9	18
CC(=O)Nc1ccc(NC(=O)CSc2nc3c([nH]c4ccccc43)c(=O)n2-c2ccccc2F)cc1	5	-1	-3	3	i	1	nt	nt
SMILES	IDE cell activ	HNF4A DNA FP	IDE cell inh	CSN inh	Rpn11 block	TPT1 inhibitor	caTPT1 confirm	RNase T1 inh
Cc1ccc(C(=O)NNC(=O)CCN2C(=O)C3CCCCC3C2=O)cc1 (configuration not stated)	2	-1	0	-4	i	4	nt	nt
CN(C)c1ccc(N/C=C/C(=O)c2ccc(F)cc2)cc1	6	44*	-2	13	+	36*	49*	59*
COc1ccc(NC(=O)CN(C)C(=O)C2CC(=O)N(c3ccc4c(c3)OCCO4)C2)cc1 (configuration not stated)	2	3	-1	2	i	3	nt	nt
COC(=O)CCCC1=CC2=CC(=O)C(C)(OC(=O)C3CCCC3)C(=O)C2=CO1 (configuration not stated)	-6	nt	3	nt	nt	2	nt	nt
Cc1ccc2nc3sc(C(=O)N4CCCc5ccccc54)c(N)c3cc2c1	-1	39*	0	0	nt	38*	56*	64*
Cc1ccc(N2C(=O)CS/C2=C(\C(Cl)=C(Cl)Cl)[N+](=O)[O-])cc1	-5	21	-6	5	i	93*	43*	51*
Cn1c(=O)oc2ccc(C(=O)CSc3nnnn3-c3ccccc3)cc21	2	1	12	3	i	1	nt	nt
COc1ccc(/C=N/Nc2ccc([N+](=O)[O-])cc2)cc1O	-2	44*	3	33	nt	82*	98*	106*
COC(=O)CSCc1nc2ccccc2[nH]c1=O	-2	24	12	7	i	64*	61*	72*
COc1ccc(NC(=O)c2ccc(S(=O)(=O)N(C)C)cc2)cc1	4	-2	2	-16	i	0	nt	nt
CCOCCCNS(=O)(=O)c1cc2[nH]c3c(c2cc1C)C(=O)CC(C)(C)C3	2	-1	-2	3	i	-3	nt	nt
Cc1cc(C)c2cc3c(N)c(C(=O)N4CCc5ccccc5C4)sc3nc2c1	1	9	0	5	i	26*	21	37*
Cc1ccc(C2(C)NC(=O)N(CC(=O)NC(=O)NCCC(C)C)C2=O)cc1 (configuration not stated)	-4	-3	-6	1	i	1	nt	nt
CC[C@]12c3[nH]c4ccccc4c3CCN1C(=O)C(CC(=O)NCc1ccco1)C[C@@H]2C(=O)N1CCN(C(=O)C2CC2)CC1 (some centres not stated)	3	2	0	-3	i	nt	nt	nt
N#CC1=C(N)Oc2cc(O)c(Cl)cc2C1c1ccccc1F (configuration not stated)	-31	-4	34*	12	i	72*	15	26*
